Measurements from ChEMBL document CHEMBL4393666, “Synthesis and Anti-HCV Activities of 4'-Fluoro-2'-Substituted Uridine Triphosphates and Nucleotide Prodrugs: Discovery of 4'-Fluoro-2'- C-methyluridine 5'-Phosphoramidate Prodrug (AL-335) for the Treatment of Hepatitis C Infection” (J Med Chem, 2019).

How the values were obtained:
[1] = Cytotoxicity against human HuH7 cells infected with HCV con1 subgenomic replicon assessed as reduction in cell viability measured after 3 days by CellTiter-blue cell viability assay; assay type: cell-based, Huh-7
How it was run: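 Con1 replicon Huh-7 cells treated as for the replicon assay (DMEM, 2% FBS, 0.5% DMSO, no G418, 37°C) for 3 days. Viability by CellTiter-Blue; CC50 by curve fitting.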

[2] = tested on: Hepatitis C virus; assay: Antiviral activity against HCV con1 subgenomic replicon infected in human HuH7 cells assessed as reduction in viral RNA replication by qRT-PCR analysis; assay type: functional, organism-based, Hepacivirus hominis; settings: isolate Con1, Huh-7
How it was run: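 Con1 subgenomic replicon Huh-7 cells (neomycin selection, kept in DMEM/10% FBS with 0.25 mg/ml G418) treated with compounds in DMEM, 2% FBS, 0.5% DMSO, no G418, at 37°C. Total RNA extracted; HCV RNA copy number by multiplex Taqman QRT-PCR. EC50/EC90 by 4-parameter curve fit; EC50 is the mean of ≥2 independent runs.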

[3] = target: RNA-directed RNA polymerase (Hepacivirus hominis, UniProt O39930); assay: Inhibition of HCV NS5B RNA-dependent RNA polymerase activity assessed as reduction in radiolabeled-CTP incorporation into RNA using cIRES template measured after 2 hrs by microscintillation counting method
RNA-directed RNA polymerase, sequence (O39930 whole entry): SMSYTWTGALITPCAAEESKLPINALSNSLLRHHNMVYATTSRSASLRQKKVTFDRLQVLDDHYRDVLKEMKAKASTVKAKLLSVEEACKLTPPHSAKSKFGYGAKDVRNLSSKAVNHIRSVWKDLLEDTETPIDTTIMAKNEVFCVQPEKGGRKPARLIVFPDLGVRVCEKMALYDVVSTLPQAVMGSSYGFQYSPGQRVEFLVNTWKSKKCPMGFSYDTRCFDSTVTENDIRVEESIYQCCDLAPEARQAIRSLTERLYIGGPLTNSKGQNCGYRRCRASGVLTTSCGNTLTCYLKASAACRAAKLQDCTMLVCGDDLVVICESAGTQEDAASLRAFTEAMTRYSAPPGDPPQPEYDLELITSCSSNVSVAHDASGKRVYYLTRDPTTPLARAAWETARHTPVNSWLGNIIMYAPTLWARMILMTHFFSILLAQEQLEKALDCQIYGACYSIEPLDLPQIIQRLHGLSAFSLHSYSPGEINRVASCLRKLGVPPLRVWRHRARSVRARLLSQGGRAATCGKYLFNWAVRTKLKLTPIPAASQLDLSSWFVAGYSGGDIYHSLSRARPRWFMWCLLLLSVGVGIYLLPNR

| EC50 [2] | IC50 [3] | Compound | CC50 at 72 h [1] |
| --- | --- | --- | --- |
| 70 nM |  | C#C[C@]1(O)[C@H](n2ccc(=O)[nH]c2=O)O[C@](F)(COP(=O)(N[C@@H](C)C(=O)OC2CCCCC2)Oc2ccccc2)[C@H]1O (stereo partly drawn) | > 100000 nM |
|  | 84000 nM | CC[C@]1(O)[C@H](n2ccc(=O)[nH]c2=O)O[C@](F)(COP(=O)(O)OP(=O)(O)OP(=O)(O)O)[C@H]1O |  |
|  | 6400 nM | C=C[C@]1(O)[C@H](n2ccc(=O)[nH]c2=O)O[C@](F)(COP(=O)(O)OP(=O)(O)OP(=O)(O)O)[C@H]1O |  |
|  | 39 nM | C#C[C@]1(O)[C@H](n2ccc(=O)[nH]c2=O)O[C@](F)(COP(=O)(O)OP(=O)(O)OP(=O)(O)O)[C@H]1O |  |
|  | 27 nM | C#C[C@@]1(O)[C@H](O)[C@@H](COP(=O)(O)OP(=O)(O)OP(=O)(O)O)O[C@H]1n1ccc(=O)[nH]c1=O |  |
| 40 nM |  | C[C@H](NP(=O)(OC[C@@]1(F)O[C@@H](n2ccc(=O)[nH]c2=O)[C@](C)(O)[C@@H]1O)Oc1ccccc1)C(=O)OC1CCCCC1 (stereo partly drawn) | 84000 nM |
| 45 nM |  | CC(C)OC(=O)[C@H](C)NP(=O)(OC[C@@]1(F)O[C@@H](n2ccc(=O)[nH]c2=O)[C@@](F)(Cl)[C@@H]1O)Oc1ccccc1 (stereo partly drawn) | > 100000 nM |
| 43000 nM |  | CC[C@]1(O)[C@H](n2ccc(=O)[nH]c2=O)O[C@](F)(COP(=O)(N[C@@H](C)C(=O)OC(C)C)Oc2ccccc2)[C@H]1O (stereo partly drawn) | > 100000 nM |
|  | 150 nM | O=c1ccn([C@@H]2O[C@](F)(COP(=O)(O)OP(=O)(O)OP(=O)(O)O)[C@@H](O)[C@]2(O)CF)c(=O)[nH]1 |  |
|  | 330 nM | C#C[C@@]1(F)[C@H](O)[C@@H](COP(=O)(O)OP(=O)(O)OP(=O)(O)O)O[C@H]1n1ccc(=O)[nH]c1=O |  |
| 20 nM |  | CC(C)OC(=O)[C@H](C)NP(=O)(OC[C@@]1(F)O[C@@H](n2ccc(=O)[nH]c2=O)[C@](C)(O)[C@@H]1O)Oc1cccc2ccccc12 (stereo partly drawn) | > 85000 nM |
| 7500 nM |  | CCOC(=O)[C@H](C)NP(=O)(N[C@@H](C)C(=O)OCC)OC[C@@]1(F)O[C@@H](n2ccc(=O)[nH]c2=O)[C@](C)(O)[C@@H]1O | > 100000 nM |
| 80 nM |  | CC(C)OC(=O)[C@H](C)NP(=O)(OC[C@@]1(F)O[C@@H](n2ccc(=O)[nH]c2=O)[C@](C)(O)[C@@H]1O)Oc1ccc(Cl)cc1 (stereo partly drawn) | > 100000 nM |
| 6600 nM |  | CC(C)OC(=O)[C@H](C)NP(=O)(N[C@@H](C)C(=O)OC(C)C)OC[C@@]1(F)O[C@@H](n2ccc(=O)[nH]c2=O)[C@](C)(O)[C@@H]1O | > 100000 nM |
|  | 280 nM | O=c1ccn([C@@H]2O[C@H](COP(=O)(O)OP(=O)(O)OP(=O)(O)O)[C@@H](O)[C@]2(O)CF)c(=O)[nH]1 |  |
|  | 340 nM | C#C[C@]1(F)[C@H](n2ccc(=O)[nH]c2=O)O[C@](F)(COP(=O)(O)OP(=O)(O)OP(=O)(O)O)[C@H]1O |  |

| Compound | EC50 [2] | IC50 [3] | CC50 at 72 h [1] |
| --- | --- | --- | --- |
| C=C[C@]1(O)[C@H](n2ccc(=O)[nH]c2=O)O[C@](F)(COP(=O)(N[C@@H](C)C(=O)OC(C)C)Oc2ccccc2)[C@H]1O (stereo partly drawn) | 8300 nM |  | > 100000 nM |
| C[C@H](NP(=O)(OC[C@@]1(F)O[C@@H](n2ccc(=O)[nH]c2=O)[C@](C)(O)[C@@H]1O)Oc1ccccc1)C(=O)OCC(C)(C)C (stereo partly drawn) | 40 nM |  | > 100000 nM |
| CC(C)OC(=O)[C@H](C)NP(=O)(OC[C@H]1O[C@@H](n2ccc(=O)[nH]c2=O)[C@](C)(Cl)[C@@H]1O)Oc1ccccc1 (stereo partly drawn) | 120 nM |  | > 100000 nM |
| CC(C)OC(=O)[C@H](C)NP(=O)(OC[C@H]1O[C@@H](n2ccc(=O)[nH]c2=O)[C@](C)(F)[C@@H]1O)Oc1ccccc1 (stereo partly drawn) | 220 nM |  | > 100000 nM |
| CC(C)OC(=O)[C@H](C)N[P@@](=O)(OC[C@@]1(F)O[C@@H](n2ccc(=O)[nH]c2=O)[C@](C)(O)[C@@H]1O)Oc1ccccc1 | 940 nM |  | > 100000 nM |
| CC(C)OC(=O)[C@H](C)NP(=O)(OC[C@@]1(F)O[C@@H](n2ccc(=O)[nH]c2=O)[C@](C)(F)[C@@H]1O)Oc1ccccc1 (stereo partly drawn) | 310 nM |  | > 100000 nM |
| CC(C)OC(=O)[C@H](C)NP(=O)(OC[C@@]1(F)O[C@@H](n2ccc(=O)[nH]c2=O)[C@](C)(Cl)[C@@H]1O)Oc1ccccc1 (stereo partly drawn) | 100 nM |  | > 100000 nM |
